Holding throughout (format): cell-based
Test [1] concerns the target T1, Muscarinic acetylcholine receptor M3 (Homo sapiens, UniProt P20309). Put plainly: Inhibition of [3H]NMS binding to human cloned M3 receptor expressed in CHO cells at 1 uM.
Target sequence in this assay (P20309 whole entry, looked up): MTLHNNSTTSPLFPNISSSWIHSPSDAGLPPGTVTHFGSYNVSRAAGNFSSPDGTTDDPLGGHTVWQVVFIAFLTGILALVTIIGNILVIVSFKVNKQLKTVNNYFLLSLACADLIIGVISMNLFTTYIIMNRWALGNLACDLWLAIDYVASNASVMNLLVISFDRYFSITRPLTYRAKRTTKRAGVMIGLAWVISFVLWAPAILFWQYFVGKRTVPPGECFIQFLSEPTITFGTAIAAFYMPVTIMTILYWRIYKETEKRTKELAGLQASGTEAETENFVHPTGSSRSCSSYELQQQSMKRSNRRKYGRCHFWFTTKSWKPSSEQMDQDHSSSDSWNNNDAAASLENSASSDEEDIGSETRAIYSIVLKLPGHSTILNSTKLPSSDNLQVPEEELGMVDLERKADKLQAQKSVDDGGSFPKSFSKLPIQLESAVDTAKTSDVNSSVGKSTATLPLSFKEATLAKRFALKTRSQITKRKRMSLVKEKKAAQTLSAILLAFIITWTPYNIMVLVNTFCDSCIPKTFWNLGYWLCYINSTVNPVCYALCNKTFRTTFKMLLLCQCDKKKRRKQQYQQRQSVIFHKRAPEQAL
For test [2], the target named is T1, Muscarinic acetylcholine receptor M3. Put plainly: Inhibition of [3H]NMS binding to human cloned M3 receptor expressed in CHO cells. The procedure, abridged: (§1)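 Competition against specific [3H]-NMS binding on membranes of CHO cells expressing cloned human receptor subtypes. Assay buffer 50 mM Tris-HCl, 10 mM MgCl2, 1 mM EDTA, pH 7.4, highest final concentration 10 µM.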
Target sequence in this assay (P20309 whole entry): as the sequence (P20309 whole entry, looked up) above

Test [3] deals with T2, Muscarinic acetylcholine receptor M1 (Homo sapiens, UniProt P11229).
T2 sequence (P11229 whole entry): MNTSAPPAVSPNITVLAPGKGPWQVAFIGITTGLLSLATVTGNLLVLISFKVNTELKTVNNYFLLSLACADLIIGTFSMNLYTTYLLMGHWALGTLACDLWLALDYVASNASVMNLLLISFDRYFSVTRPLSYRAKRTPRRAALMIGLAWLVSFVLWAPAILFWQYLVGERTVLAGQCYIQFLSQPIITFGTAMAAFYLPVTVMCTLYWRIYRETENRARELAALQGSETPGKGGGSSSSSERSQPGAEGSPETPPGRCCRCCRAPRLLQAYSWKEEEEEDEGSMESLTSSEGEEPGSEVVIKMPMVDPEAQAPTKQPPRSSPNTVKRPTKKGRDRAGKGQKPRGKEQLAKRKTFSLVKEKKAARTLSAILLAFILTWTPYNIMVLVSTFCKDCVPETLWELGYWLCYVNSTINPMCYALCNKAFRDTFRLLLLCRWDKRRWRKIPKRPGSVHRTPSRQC
Kind of test: Inhibition of [3H]NMS binding to human cloned M1 receptor expressed in CHO cells. The procedure, abridged: as §1

Test [4] addresses T3, Muscarinic acetylcholine receptor M4 (Homo sapiens, UniProt P08173).
T3 sequence (P08173 whole entry): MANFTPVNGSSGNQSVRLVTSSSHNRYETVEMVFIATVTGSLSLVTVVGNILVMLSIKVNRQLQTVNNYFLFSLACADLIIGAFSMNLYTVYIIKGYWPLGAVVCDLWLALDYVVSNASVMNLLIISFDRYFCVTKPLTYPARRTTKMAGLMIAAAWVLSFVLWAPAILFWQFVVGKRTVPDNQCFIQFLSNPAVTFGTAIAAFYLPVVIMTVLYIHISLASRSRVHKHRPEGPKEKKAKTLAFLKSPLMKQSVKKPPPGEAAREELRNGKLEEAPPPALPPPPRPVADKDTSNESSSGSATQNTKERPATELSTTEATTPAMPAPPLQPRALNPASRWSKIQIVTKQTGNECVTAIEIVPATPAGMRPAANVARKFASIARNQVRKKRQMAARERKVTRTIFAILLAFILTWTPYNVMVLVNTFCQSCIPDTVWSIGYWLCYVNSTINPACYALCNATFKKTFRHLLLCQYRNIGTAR
Put plainly: Inhibition of [3H]NMS binding to human cloned M4 receptor expressed in CHO cells. The procedure, abridged:
as §1

The target in test [5] is T4, Muscarinic acetylcholine receptor M5 (Homo sapiens, UniProt P08912).
T4 sequence (P08912 whole entry): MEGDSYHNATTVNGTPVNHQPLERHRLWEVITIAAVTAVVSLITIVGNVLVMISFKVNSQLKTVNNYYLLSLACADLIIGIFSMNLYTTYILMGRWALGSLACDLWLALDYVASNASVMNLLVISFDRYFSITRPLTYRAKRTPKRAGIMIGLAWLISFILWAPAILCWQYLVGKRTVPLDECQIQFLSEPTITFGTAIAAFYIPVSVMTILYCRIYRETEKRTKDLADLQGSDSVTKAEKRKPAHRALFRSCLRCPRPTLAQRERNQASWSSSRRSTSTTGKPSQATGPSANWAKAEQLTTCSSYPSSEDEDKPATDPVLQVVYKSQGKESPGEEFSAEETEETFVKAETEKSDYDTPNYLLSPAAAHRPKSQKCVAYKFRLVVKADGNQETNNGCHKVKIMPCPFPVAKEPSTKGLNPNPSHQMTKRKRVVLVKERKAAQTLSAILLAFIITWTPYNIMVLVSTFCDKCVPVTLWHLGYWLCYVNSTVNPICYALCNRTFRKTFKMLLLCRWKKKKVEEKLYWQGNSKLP
Kind of test: Inhibition of [3H]NMS binding to human cloned M5 receptor expressed in CHO cells. The procedure, abridged:
as §1

Take `NCCNC(=O)[C@H]1CCCN1C(=O)[C@@H]1CCCN1C(=O)CC(c1ccccc1)(c1ccccc1)c1ccccc1`: the inhibition in test [1] is -4%. `O=C(NC1CCNCC1)[C@H]1CCCN1C(=O)[C@@H]1CCCN1C(=O)CC(c1ccccc1)(c1ccccc1)c1ccccc1`: the inhibition in test [1] worked out at 4%. Take `O=C([C@H]1CCCN1C(=O)[C@@H]1CCCN1C(=O)CC(c1ccccc1)(c1ccccc1)c1ccccc1)N1CCCNCC1`: in test [1], the inhibition is -2%. `O=C(NCC1CCCCN1)[C@H]1CCCN1C(=O)[C@@H]1CCCN1C(=O)CC(c1ccccc1)(c1ccccc1)c1ccccc1` (stereo partly drawn): in test [1], the inhibition is 28%. Take `NCc1cccc(NC(=O)[C@H]2CCCN2C(=O)[C@@H]2CCCN2C(=O)CC(c2ccccc2)(c2ccccc2)c2ccccc2)c1`: the inhibition in test [1] is 12%.

As to `O=C(NCC1CCN(C2CCCC2)CC1)[C@H]1CCCN1C(=O)[C@@H]1C[C@@H](O)CN1C(=O)CC(c1ccc(F)cc1)(c1ccc(F)cc1)c1ccc(F)cc1`, the inhibitory constant (Ki) in test [2] amounted to 0.51 nM; in test [3], 210 nM; in test [4], 48 nM; in test [5] it was 3200 nM. Turning to `O=C(NCCC1CCNCC1)[C@H]1CCCN1C(=O)[C@@H]1C[C@@H](O)CN1C(=O)CC(c1ccc(F)cc1)(c1ccc(F)cc1)c1ccc(F)cc1`, the Ki in test [2] was 0.48 nM; in test [3], 300 nM; in test [4] it was 29 nM; in test [5], 1700 nM. With `NCC1CCCN(C(=O)[C@H]2CCCN2C(=O)[C@@H]2CCCN2C(=O)CC(c2ccccc2)(c2ccccc2)c2ccccc2)C1` (stereo partly drawn), in test [1], the inhibition came out at 32%.

As for `O=C(NCCC1CCNCC1)[C@H]1CCCN1C(=O)[C@@H]1C[C@@H](O)CN1C(=O)CC(c1ccc(Cl)cc1)(c1ccc(Cl)cc1)c1ccc(Cl)cc1`, the Ki was found to be 1.2 nM in test [2], 260 nM in test [3], 24 nM in test [4] and 950 nM in test [5]. Turning to `CCN1CCC(CNC(=O)[C@H]2CCCN2C(=O)[C@@H]2C[C@@H](O)CN2C(=O)CC(c2ccc(F)cc2)(c2ccc(F)cc2)c2ccc(F)cc2)CC1`, the Ki in test [2] was 0.92 nM; in test [3] it was 580 nM; in test [4] it was 92 nM; in test [5] it was 2800 nM. For the compound `N[C@@H]1CCCC[C@@H]1NC(=O)[C@H]1CCCN1C(=O)[C@@H]1CCCN1C(=O)CC(c1ccccc1)(c1ccccc1)c1ccccc1`, the inhibition in test [1] turned out to be 40%. Consider `Nc1ccc(NC(=O)[C@H]2CCCN2C(=O)[C@@H]2CCCN2C(=O)CC(c2ccccc2)(c2ccccc2)c2ccccc2)cc1`, for which, in test [1], the inhibition stood at 8%. On to `NC1CCC(NC(=O)[C@H]2CCCN2C(=O)[C@@H]2CCCN2C(=O)CC(c2ccccc2)(c2ccccc2)c2ccccc2)CC1` (stereo partly drawn), for which the inhibition in test [1] is -7%. In the case of `Nc1ccc(CNC(=O)[C@H]2CCCN2C(=O)[C@@H]2CCCN2C(=O)CC(c2ccccc2)(c2ccccc2)c2ccccc2)cc1`, in test [1], the inhibition was found to be 6%. On the same count and under the same terms, as for `O=C(NC1CCNC1)[C@H]1CCCN1C(=O)[C@@H]1CCCN1C(=O)CC(c1ccccc1)(c1ccccc1)c1ccccc1` (stereo partly drawn), the figure is -4%. As for `O=C(NCCC1CCNCC1)[C@H]1CCCN1C(=O)[C@@H]1C[C@@H](O)CN1C(=O)CC(c1ccccc1)(c1ccccc1)c1ccccc1`, the Ki was 2.8 nM in test [2], 2000 nM in test [3], 150 nM in test [4] and over 5100 nM in test [5]. Consider `NCCCNC(=O)[C@H]1CCCN1C(=O)[C@@H]1CCCN1C(=O)CC(c1ccccc1)(c1ccccc1)c1ccccc1`, for which the inhibition in test [1] is 2%. On to `NCC1CCCCN1C(=O)[C@H]1CCCN1C(=O)[C@@H]1CCCN1C(=O)CC(c1ccccc1)(c1ccccc1)c1ccccc1` (stereo partly drawn), for which, in test [1], the inhibition was found to be 5%. On to `O=C([C@H]1CCCN1C(=O)[C@@H]1CCCN1C(=O)CC(c1ccccc1)(c1ccccc1)c1ccccc1)N1CCC2NCCC21` (stereo partly drawn), for which the inhibition in test [1] worked out at 7%. Regarding `Nc1ccccc1NC(=O)[C@H]1CCCN1C(=O)[C@@H]1CCCN1C(=O)CC(c1ccccc1)(c1ccccc1)c1ccccc1`, in test [1], the inhibition was 11%. `NCC1CCN(C(=O)[C@H]2CCCN2C(=O)[C@@H]2CCCN2C(=O)CC(c2ccccc2)(c2ccccc2)c2ccccc2)CC1` returned an inhibition constant (Ki) in test [2] of 150 nM. In addition, the inhibition in test [1] amounted to 59%. In test [2], `N[C@H]1CCCC[C@@H]1NC(=O)[C@H]1CCCN1C(=O)[C@@H]1CCCN1C(=O)CC(c1ccccc1)(c1ccccc1)c1ccccc1` had an inhibition constant Ki of 48 nM. Further, in test [1], the inhibition turned out to be 80%.

Take `NC1CCCC(NC(=O)[C@H]2CCCN2C(=O)[C@@H]2CCCN2C(=O)CC(c2ccccc2)(c2ccccc2)c2ccccc2)C1` (stereo partly drawn): in test [2], the affinity, expressed as Ki, was 170 nM. Besides, in test [1], the inhibition was 59%. On to `O=C(NC[C@@H]1CCCNC1)[C@H]1CCCN1C(=O)[C@@H]1C[C@@H](O)CN1C(=O)CC(c1ccc(F)cc1)(c1ccc(F)cc1)c1ccc(F)cc1`, for which the Ki in test [2] is 0.39 nM; in test [3], 300 nM; in test [4], 39 nM; in test [5] it was 1700 nM. As to `Nc1ccccc1CNC(=O)[C@H]1CCCN1C(=O)[C@@H]1CCCN1C(=O)CC(c1ccccc1)(c1ccccc1)c1ccccc1` (stereo in doubt; 46), the inhibition in test [1] was determined as 10%. In the case of `Nc1cccc(NC(=O)[C@H]2CCCN2C(=O)[C@@H]2CCCN2C(=O)CC(c2ccccc2)(c2ccccc2)c2ccccc2)c1`, the inhibition in test [1] is 0%.

Regarding `O=C([C@H]1CCCN1C(=O)[C@@H]1CCCN1C(=O)CC(c1ccccc1)(c1ccccc1)c1ccccc1)N1CCNCC1`, the inhibition in test [1] was 12%.

Take `O=C(NCC1CCNC1)[C@H]1CCCN1C(=O)[C@@H]1CCCN1C(=O)CC(c1ccccc1)(c1ccccc1)c1ccccc1` (stereo partly drawn): the inhibition in test [1] stood at 33%.

On to `Nc1ccccc1CNC(=O)[C@H]1CCCN1C(=O)[C@@H]1CCCN1C(=O)CC(c1ccccc1)(c1ccccc1)c1ccccc1` (stereo in doubt; 45), for which the inhibition in test [1] came out at 5%. With `O=C(NCCC1CCNCC1)[C@H]1CCCN1C(=O)[C@@H]1CCCN1C(=O)CC(c1ccccc1)(c1ccccc1)c1ccccc1`, in test [2], affinity was put at a Ki of 29 nM. Further, in test [1], the inhibition worked out at 88%. Consider `O=C(NC[C@@H]1CCCNC1)[C@H]1CCCN1C(=O)[C@@H]1CCCN1C(=O)CC(c1ccccc1)(c1ccccc1)c1ccccc1`, for which the Ki in test [2] amounted to 23 nM. The inhibition in test [1] is 91%. As for `O=C([C@H]1CCCN1C(=O)[C@@H]1CCCN1C(=O)CC(c1ccccc1)(c1ccccc1)c1ccccc1)N1CCCNC1`, the inhibition in test [1] was 12%. Regarding `NC1CCN(C(=O)[C@H]2CCCN2C(=O)[C@@H]2CCCN2C(=O)CC(c2ccccc2)(c2ccccc2)c2ccccc2)C1` (stereo partly drawn), the inhibition in test [1] stood at 0%.

Take `O=C(NCC1CCNCC1)[C@H]1CCCN1C(=O)[C@@H]1CCCN1C(=O)CC(c1ccccc1)(c1ccccc1)c1ccccc1`: in test [2], affinity was put at a Ki of 49 nM. The inhibition in test [1] worked out at 82%. Consider `O=C([C@H]1CCCN1C(=O)[C@@H]1CCCN1C(=O)CC(c1ccccc1)(c1ccccc1)c1ccccc1)N1CC2CNCC2C1` (stereo partly drawn), for which the inhibition in test [1] came to 7%. As to `NCc1ccc(NC(=O)[C@H]2CCCN2C(=O)[C@@H]2CCCN2C(=O)CC(c2ccccc2)(c2ccccc2)c2ccccc2)cc1`, the inhibition in test [1] is 9%. As for `Nc1cccc(CNC(=O)[C@H]2CCCN2C(=O)[C@@H]2CCCN2C(=O)CC(c2ccccc2)(c2ccccc2)c2ccccc2)c1`, the inhibition in test [1] was 6%. Same read-out and setting: in the case of `NCC1CCN(C(=O)[C@H]2CCCN2C(=O)[C@@H]2CCCN2C(=O)CC(c2ccccc2)(c2ccccc2)c2ccccc2)C1` (stereo partly drawn) it was 7%; in that of `NC1CCCN(C(=O)[C@H]2CCCN2C(=O)[C@@H]2CCCN2C(=O)CC(c2ccccc2)(c2ccccc2)c2ccccc2)C1` (stereo partly drawn), 22%.

For orientation: inhibition means the drop in the measured response relative to a control, in per cent. As usually defined, the Ki is a measure of affinity in units of concentration, obtained from inhibition or displacement. Low readings indicate higher affinity, high ones lower affinity.

These data come from ChEMBL document CHEMBL1148687, “Identification of a novel 4-aminomethylpiperidine class of M3 muscarinic receptor antagonists and structural insight into their M3 selectivity” (J Med Chem, 2006).
